Compound activity from PubChem BioAssay.
TRPC4 potent: allosteric potentiators of mouse TRPC4 channel | Q9QUQ5 | B-score at 10 µM | 0.42% of 310,000 active | AID 2227 | HEK293 TRPC4beta/mu-opioid, DAMGO EC20, Fluo-4 Ca2+ flux; stronger effect = higher value;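 active means B-score of calcium response area above 5 SD of library B-scores, with initial fluorescence ratio within 5 SD of library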;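 further: B-score of integrated fluorescence ratio over time as area under calcium response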
TRPC4 act: opens the mouse TRPC4 cation channel | Q9QUQ5 | HEK293 TRPC4beta/mu-opioid, Fluo4 calcium fluorescence; stronger effect = higher value | 0.49% of 310,000 active | B-score at 10 µM;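 active means B-score above 5 SD of library B-scores, and initial fluorescence ratio not above library mean plus 5 SD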;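 further: positive B-score marks a calcium rise read as TRPC4 activation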
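System – HEK293 cells stably co-expressing mouse TRPC4beta and mu-opioid receptor · Signal – Fluo4 calcium-sensitive dye fluorescence, kinetic, 1 Hz baseline · Benchmarks – buffer (low) and maximal DAMGO (high) · Read-out – B score of integrated fluorescence ratio per well · Incubation – dye loading 45 min room temperature, 110 s kinetic read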
TRPC4 inh: blocks the mouse TRPC4 cation channel. B-score at 10 µM. HEK293 TRPC4beta/mu-opioid, DAMGO-evoked Fluo4 calcium flux; stronger effect = lower value. AID 2247. 0.39% of 300,000 active;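 active means B-score over 3 SD under the library average, no early fluorescence shift, positive overall ratio signal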
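Assay system: HEK293 cells with stable TRPC4beta plus mu-opioid receptor expression. Dosing: single dose. Measured by: Fluo4 Ca2+ flux fluorescence. Also added: DAMGO in two steps, submaximal then maximal. Read-out: B score from integrated Fluo4 fluorescence ratio.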
TRPC6 inh: mouse TRPC6 channel inhibition. Q61143. HEK293-TRPC6, membrane potential dye, ACh-evoked depolarization; stronger effect = lower value. B-score at 10 µM. 1.1% of 310,000 active. AID 2553;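 active means B-score under library mean minus 3 SD, initial fluorescence not abnormally high, positive integrated signal ratio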;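 further: B-score derived from integrated fluorescence ratio over the kinetic read; more negative B-score means stronger inhibition of depolarization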
TRPC6 activator: mouse TRPC6 channel activation; B-score at 10 µM; 0.13% of 310,000 active; Q61143; HEK293-TRPC6 membrane potential dye fluorescence; stronger effect = higher value; AID 2550;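 active means B-score of the integrated fluorescence ratio above library mean plus 3 SD, and starting fluorescence ratio within library mean plus 5 SD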;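 further: higher score means more depolarization so channel activation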
TRPC4 spec 2: second selectivity test of TRPC6 inhibitors: effect on mouse TRPC4; shares compounds with TRPC6 inh; HEK293 TRPC4/MOR, membrane potential dye fluorescence; channel activated by saturating DAMGO dose; inhibition, % at 10 µM; 42% of 920 active; AID 2776;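 active means compounds whose fluorescence signal differed from control wells by over 3 SD, either direction, in both duplicate plates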
TRPC4 spec: selectivity of TRPC6 inhibitors: effect on mouse TRPC4. shares compounds with TRPC6 inh. HEK293 TRPC4/mu-opioid, membrane potential fluorescence. activity change, negative = inhibition, % at 10 µM. 61% of 920 active;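 active means rise or fall in signal beyond 3 SD of buffer-only wells in both replicate plates, either sign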;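 further: integrated kinetic ratio of fluorescence range over baseline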
HEK293 MPD ctr 2-1: second counter-screen for TRPC6 inhibitors: parental HEK293 cells. shares compounds with TRPC6 inh. parental HEK293 membrane potential dye fluorescence; maximal acetylcholine challenge after compound addition. signal change vs control, % at 10 µM. 31% of 920 active. AID 2779;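 active means membrane potential signal moving either way by over 3 SD of the maximum-effect control, in both duplicate plates, meaning non-specific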
HEK293 MPD ctr-1: counter-screen for TRPC6 inhibitors: effect in parental HEK293 cells | AID 2780 | membrane potential signal change, % at 10 µM | shares compounds with TRPC6 inh | parental HEK293 membrane potential dye fluorescence | 60% of 920 active;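 active means membrane potential signal shifting up or down by more than 3 SD of buffer-only wells, on both duplicate plates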
HEK293 MPD ctr-2: counter-screen for TRPC6 modulators: effect in parental HEK293 cells | shares compounds with TRPC6 inh | membrane potential dye fluorescence | membrane potential signal change, % at 10 µM | 51% of 2,400 active;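 active means membrane potential signal moves up or down beyond 5 SD from buffer-only wells, on both duplicate plates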
HEK293 MPD ctr 2-2: second counter-screen for TRPC6 modulators: effect in parental HEK293 cells. inhibition, % at 10 µM. shares compounds with TRPC6 inh. AID 488926. membrane potential dye fluorescence; after compound, maximal acetylcholine stimulation. 14% of 2,400 active;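 active means membrane potential signal drops by more than 5 SD from the mean control signal, in both duplicate plates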;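 further: plate controls were acetylcholine ECmax control wells for no effect and buffer only wells for full effect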
TRPC4 ctr mod: tests whether TRPC6 modulators also affect mouse TRPC4; shares compounds with TRPC6 inh; HEK293 TRPC4/mu-opioid, membrane potential fluorescence; percent change from control (negative = decrease, positive = increase), % at 10 µM; 69% of 2,400 active; AID 488927;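 active means membrane potential signal moved up or down beyond 5 SD of buffer control wells, in both duplicate plates, actives on both sides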;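 further: plate controls were assay buffer wells for no effect and DAMGO maximal-effect wells for full effect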
TRPC4 ctr inh 2: mouse TRPC4 off-target activity of TRPC6 modulators, second screen. inhibition, % at 10 µM. 55% of 2,400 active. HEK293 TRPC4/mu-opioid, membrane potential dye fluorescence; stimulated with maximal-effect DAMGO. shares compounds with TRPC6 inh;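 active means drop in membrane potential signal beyond 5 SD of the control wells in both duplicate plates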;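 further: TRPC4 counter screen for TRPC6 hits run under conditions tuned for TRPC6 not TRPC4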
TRPC6 block conf: confirmation of mouse TRPC6 inhibitors | HEK293-TRPC6, membrane potential dye, ACh-evoked depolarization | inhibition, % at 10 µM | 43% of 3,300 active | shares compounds with TRPC6 inh;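 active means fluorescence ratio falls more than 5 SD below the full-stimulation control mean, in both duplicate runs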;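 further: integrated fluorescence ratio of peak minus minimum over baseline after agonist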
TRPC6 act conf: mouse TRPC6 activator confirmation; 11% of 2,800 active; HEK293-TRPC6 membrane potential dye fluorescence, FDSS; shares compounds with TRPC6 inh; activation, % at 10 µM;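 active means ratio signal rise beyond 5 SD above unstimulated control wells' mean, seen in both duplicate runs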;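 further: plate controls were buffer EC0 wells for no effect and acetylcholine ECmax response for full effect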
An asterisk follows results filed as active; i = inactive; x = no result shown. An excerpt weighted towards active compounds, which were near 2.3% of everything screened.

SMILES | TRPC4 potent | TRPC4 act | TRPC4 inh | TRPC6 inh | TRPC6 activator | HEK293 MPD ctr-2 | HEK293 MPD ctr 2-2 | TRPC4 ctr mod | TRPC4 ctr inh 2 | TRPC6 block conf | TRPC6 act conf | others
COc1cccc(OCc2cc(/C=N/Nc3ccc(C(=O)O)cc3)ccc2OC)c1 | i | i | i | i | i | x | x | x | x | x | x
CN1C2CCC1CC(OC(c1ccccc1)c1ccccc1)C2 (configuration not stated) | i | i | i | -7.1* | i | x | x | x | x | 69%* | x | TRPC4 spec 2=68%*;TRPC4 spec=19%*;HEK293 MPD ctr 2-1=i;HEK293 MPD ctr-1=14%*
CC1c2ccccc2SC(CCCN(C)C)c2ccccc21 (configuration not stated) | i | i | i | i | i | x | x | x | x | x | x
Cc1ccc(-c2nc(C(=O)NCCCN3CCOCC3)cc3c2[nH]c2ccccc23)cc1 | i | i | i | -6.6* | i | x | x | x | x | i | i | TRPC4 spec 2=58%*;TRPC4 spec=-16%*;HEK293 MPD ctr 2-1=i;HEK293 MPD ctr-1=-166%*
Nc1c(Cl)nc(-c2ccccc2)nc1Cl | i | i | i | i | i | x | x | x | x | x | x
COc1ccc(-c2csc(NC(=O)CCCc3nc4ccccc4c(=O)[nH]3)n2)cc1OC | i | i | i | -5.2* | i | i | i | 14%* | i | i | x
COc1ccc(C2=CSC3=NCCN23)cc1Cl | i | i | i | i | i | x | x | x | x | x | x
Cc1csc(CN(C)C(=O)CC2C(=O)NCCN2Cc2ccc(F)cc2Cl)n1 (configuration not stated) | i | i | i | i | i | x | x | x | x | x | x
O=C1CC(c2ccc(F)cc2)CC2=C1C(c1ccc([N+](=O)[O-])o1)Nc1ccccc1N2 (configuration not stated) | i | i | i | i | i | x | x | x | x | x | x
c1ccc(CN2CCN(Cc3nnc(-c4ccccc4)o3)CC2)cc1 | i | i | i | -5.6* | i | i | 66%* | 11%* | i | 64%* | x
CC#CC(=O)NC1CCCN(C2Cc3ccccc3C2)C1 (configuration not stated) | i | i | i | i | i | x | x | x | x | x | x
Cc1c(C(=O)OC(C)C(C)C[N+](C)(C)C)oc2ccccc12 (configuration not stated) | i | i | i | -7.5* | i | i | 64%* | i | i | 72%* | i
Cc1ccc(C(=O)N2CCN(S(=O)(=O)c3ccc(C)cc3)CC2)cc1 | i | i | i | -5.1* | i | i | i | i | i | 79%* | x
CNC(=O)c1cc2c(=O)n3cc(C)ccc3nc2n(C(C)C)c1=N | i | i | i | -7.5* | i | -157%* | 111%* | -48%* | 51%* | 84%* | i
